Screens as filed in PubChem.
Only some compounds are listed: those with a hit (about 1.1% of all), similar ones and a draw of the others.
SENP1 inh: blocks the human SENP1 SUMO protease catalytic domain; Q9P0U3; recombinant SENP1 catalytic domain, CyPet-SUMO1-YPet FRET cleavage; inhibition, % at 10 µM; actives 0.21% (n = 360,000); AID 624204;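 active = inhibition at least 30% at 10 µM, raw YFP signal under a set limit, fluorescence ratio 0.5 to 1.5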
Target sequence (Q9P0U3 419-644 limits assumed): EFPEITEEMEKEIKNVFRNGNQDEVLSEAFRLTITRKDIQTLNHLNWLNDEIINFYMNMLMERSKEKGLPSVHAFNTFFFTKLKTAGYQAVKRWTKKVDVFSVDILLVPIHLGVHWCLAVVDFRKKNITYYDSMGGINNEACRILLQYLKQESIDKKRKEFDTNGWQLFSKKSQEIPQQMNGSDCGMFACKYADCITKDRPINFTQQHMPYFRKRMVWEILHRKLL
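Assay system: hSENP1 catalytic domain, recombinant. Amount: SENP1 enzyme, 20 pM final. Schedule: 50 min reaction, RT, dark. Technique: FRET, CFP and YFP emission. Control set: no-enzyme wells low, DMSO-plus-enzyme wells high control.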
FAS-TE inh: inhibitors of human fatty acid synthase thioesterase domain | actives 0.67% (n = 360,000) | inhibition, % at 15 µM | recombinant FAS-TE, OMFH fluorogenic substrate, fluorescence endpoint | P49327;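 active = compounds whose normalised, plate-corrected inhibition of enzyme fluorescence in the single-dose primary screen is 50% or more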
iPSC survival up: hiPSC single-cell survival enhancement. ATPlite luminescence; 100% = ROCK inhibitor wells, 0% = DMSO. survival enhancement, % at 20 µM. actives 0.044% (n = 360,000). AID 602274; in the data active = survival enhancement above about 18%;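 also: cells exposed to compounds for 16 hours before the ATP read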
ABCB6 inh 2: human ABCB6 transporter inhibition; K562-ABCB6 porphyrin accumulation, flow cytometry, 1 h; stronger effect = lower value; fluorescence ratio to DMSO, % at 10 µM; actives 0.19% (n = 360,000); AID 602162;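 active = fluorescence ratio to DMSO below 75%, the collection mean minus 3 SD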;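 also: signal is porphyrin accumulated inside mitochondria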
ABCB6 inh CP1: inhibitors of human ABC transporter ABCB6; shares compounds with ABCB6 inh 2; K562-ABCB6 porphyrin accumulation, flow cytometry, 1 h; stronger effect = lower value; 700 tested, under 10 active; AID 602430; ratio response (% of DMSO), % at 10 µM;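 active = repeat-averaged ratio response below 75% of DMSO, the collection mean minus 3 SD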;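 also: median porphyrin fluorescence at 575 nm with 488 nm excitation from mitochondria; lower ratio means less porphyrin signal so ABCB6 inhibition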
Hits are given with their value; 0 = inactive; - = not tested or not shown.

SMILES	SENP1 inh	FAS-TE inh	iPSC survival up	ABCB6 inh 2	ABCB6 inh CP1
Cc1ccc(F)c(S(=O)(=O)NC(=O)C2(C)CCN2C(=O)Cc2cccc3ccccc23)c1 (stereo not drawn)	0	0	0	0	0
Cn1c(=O)c2ncn(CC(=O)NCCOc3ccc(C(C)(C)C)cc3)c2n(C)c1=O	0	0	0	0	-
CSc1ccc(CCNC(=O)CCc2nnc3ccc(N4CCCCC4)nn23)cc1	0	0	0	0	-
Cc1cccc(S(=O)(=O)NC(=O)C2(C)CCN2C(=O)Cc2ccc(Cl)cc2Cl)c1 (stereo not drawn)	0	0	0	0	0
COc1cc(/C=C2\N=C(c3ccccc3)OC2=O)ccc1OC(C)=O	0	0	0	0	-
Cc1nc2c(C(=O)N3CCOCC3)cnn2c(C)c1Cc1ccc(Cl)cc1	0	0	0	0	0
CCCC1NC(C(=O)O)Cc2c1[nH]c1ccccc21 (stereo not drawn)	0	0	0	0	-
N#Cc1ccc(CSc2nnc(COc3ccccc3)n2-c2ccccc2)cc1	0	0	0	0	-
COC(=O)C1CCN(S(=O)(=O)c2ccc(Br)s2)CC1	0	0	0	0	0
CC(=O)N1C(=O)C2(C(C#N)=C(N)Oc3c2c(C)nn3-c2ccccc2)c2ccccc21 (stereo not drawn)	0	0	0	44	0
COc1ccccc1OCc1ccc(C(=O)N2N=C(C(F)F)CC2(O)C(F)F)o1 (stereo not drawn)	0	0	0	0	0
Cc1ccc(S(=O)(=O)N2CCOCC2)cc1C(=O)Nc1nc(-c2cccnc2)cs1	0	0	0	0	-
COc1ccc(Nc2nc(-c3cccs3)nc3ccccc23)cc1	0	0	0	0	-
CSc1ccc(-c2cccc3nncn23)cc1	0	0	0	65	0
C=C(C)COC(=O)c1ccccc1C(=O)OCC1(C)CO1 (stereo not drawn)	0	0	0	0	-
O=C(COC(=O)c1cc(S(=O)(=O)N2CCOCC2)ccc1O)NCc1ccc2c(c1)OCO2	0	0	0	0	-
CC1(C(=O)NS(=O)(=O)c2ccc(F)cc2F)CCN1C(=O)CCc1ccc(Cl)cc1Cl (stereo not drawn)	0	0	0	0	0
Cc1ccc(C)c(OCCC(=O)NCCc2ccc(F)cc2)c1	0	0	0	0	-
O=C(COc1ccccc1)N1CCN(C(=O)COc2ccccc2)CC1	0	0	0	68.0	0
CCn1cc([N+](=O)[O-])c(C(=O)Nc2ccn(Cc3ccccc3F)n2)n1	0	0	0	71.0	0
C[C@@]12C(=O)Nc3ccc(F)cc3C(=O)N1[C@H]1c3ccccc3OC[C@@H]1[C@@H]2c1ccccc1	0	0	0	0	-
CCN(CC)S(=O)(=O)c1ccc2oc(C(=O)N3CCc4ccccc4C3)c(C)c2c1	0	0	0	0	-
C[C@@H](NC(=O)c1nc[nH]c1C(=O)N[C@@H](CCCCNC(=O)OC(C)(C)C)C(=O)OC(C)(C)C)c1ccccc1	0	0	0	0	-
CC1CCN(C(=O)c2ccccc2NC(=O)Nc2ccccc2)CC1	0	0	0	11	0
O=S1(=O)CC(N2CCN(CCO)CC2)CN1Cc1cn(Cc2ccccc2C(F)(F)F)nn1 (stereo not drawn)	0	0	0	0	-
SMILES	SENP1 inh	FAS-TE inh	iPSC survival up	ABCB6 inh 2	ABCB6 inh CP1
CC1(C(=O)NS(=O)(=O)c2ccc(C#N)cc2)CCN1C(=O)CCc1ccc(Cl)cc1Cl (stereo not drawn)	0	0	0	73	0
O=C(C[C@H]1C[C@H](C(=O)N2CCOCC2)[C@@]2(CCC3CCCC3)c3[nH]c4cc(-c5ccco5)ccc4c3CCN2C1=O)NCCC1=CCCCC1	0	0	0	0	-
Cc1cc(N2CCN(C(c3ccnc4ccccc34)c3nnnn3-c3c(C)cccc3C)CC2)c2ccccc2n1 (stereo not drawn)	0	0	0	0	-
Cc1cc(NC(=O)c2c(F)cccc2F)n(-c2nc3ccccc3[nH]2)n1	0	0	0	71.0	0
Cc1ccccc1OCC(=O)OCC(=O)c1ccc(OC(=O)c2ccccc2)cc1	0	0	0	44	0
CC(C)(CNC(=O)c1ccc(S(=O)(=O)Nc2cccc(C(F)(F)F)c2)cc1)N1CCOCC1	0	0	0	72.0	0
CCCOc1ccc(C(CC(=O)O)NC(=O)c2ccc3c(c2)OCO3)cc1 (stereo not drawn)	0	0	0	57	0
O=C(CBr)Nc1c2c(nn1-c1ccccc1)CSC2	0	0	0	0	-
CC(C)(C)c1ccc(CC(=O)N2CCC2(C)C(=O)NS(=O)(=O)c2cccc(F)c2)cc1 (stereo not drawn)	0	0	0	0	0
CC(=O)c1cccc(NC(=O)c2ccc3c(Cl)c4c(nc3c2)CCCC4)c1	0	0	0	73.0	0
Cc1ccc(S(=O)(=O)NC(=O)C2(C)CCN2C(=O)Cc2ccc(-c3ccccc3)cc2)cc1 (stereo not drawn)	0	0	0	0	0
N#Cc1ccc(Oc2cccc3cccnc23)c([N+](=O)[O-])c1	0	0	0	0	-
O=C1[C@@H](Oc2ccccc2)[C@@H](c2cnc3ccccc3c2)N1c1ccccc1	0	0	0	0	-
CN(C(=O)c1cccc(NC(=O)c2cccs2)c1)c1ccccc1	0	0	0	0	-
CCOCCCNC(=O)CCc1nnc2ccc(N3CCCCC3)nn12	0	0	0	0	0
Cc1nn(CCC#N)c(N)c1C1(O)C(=O)Nc2c(Cl)cc(Cl)cc21 (stereo not drawn)	0	0	0	13	0
N#CCC(=O)N/N=C\c1cc(Br)ccc1OC/C=C/c1ccccc1	0	0	0	0	-
CN(C)S(=O)(=O)c1cccc(NC(=O)c2cccc(N3C(=O)CCC3=O)c2)c1	0	0	0	0	-
Cc1cccc(S(=O)(=O)NC(=O)C2(C)CCN2C(=O)Cc2ccccc2)c1 (stereo not drawn)	0	0	0	0	0
CCOc1cc(OCC)cc(C(=O)NC(=S)Nc2cccc(C(F)(F)F)c2)c1	0	0	0	0	-
C[C@]12c3[nH]c4ccc(Cl)cc4c3CCN1C(=O)[C@@H](CC(=O)NCCN1CCOCC1)C[C@@H]2C(=O)N1CCOCC1	0	0	0	0	-
COc1cccc(C2CC(c3cccs3)=NN2C(=O)CSc2nc3ccccc3o2)c1OC (stereo not drawn)	0	0	0	70.0	0
Cn1c(=O)c2ncn(CC(=O)NCCOCc3ccccc3Cl)c2n(C)c1=O	0	0	0	66	0
O=c1c(-c2ccccc2)c(O)cc(-c2ccncc2)n1-c1ccc(Cl)cc1	0	0	0	64.0	0
O=C1NC2(CCCCC2)C(=O)N1c1cccc(Cl)c1	0	0	0	73	0
CC(C)(C)c1ccc(CC(=O)N2CCC2(C)C(=O)NS(=O)(=O)c2ccccc2C(F)(F)F)cc1 (stereo not drawn)	0	0	0	0	0
CCOC(=O)C(C)NC(=O)CCc1nnc2ccc(N3CCCCC3)nn12 (stereo not drawn)	0	0	0	0	0
